CHRM4 agonist = agonists of human muscarinic M4 receptor (CHRM4). actives 0.14% (n = 360,000). P08173. AID 624127. activation, % at 3 µM. CHO-K1 hM4/Gqi5, Fluo-8 calcium fluorescence; vehicle 0%, full acetylcholine response 100%;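 active = activation above the run mean over all test wells plus 3 SD, cut at about 32% in these data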;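 also: peak over basal fluorescence ratio per well then scaled between controls; 0% = DMSO wells and 100% = acetylcholine at EC100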
Target sequence (P08173 whole entry, looked up): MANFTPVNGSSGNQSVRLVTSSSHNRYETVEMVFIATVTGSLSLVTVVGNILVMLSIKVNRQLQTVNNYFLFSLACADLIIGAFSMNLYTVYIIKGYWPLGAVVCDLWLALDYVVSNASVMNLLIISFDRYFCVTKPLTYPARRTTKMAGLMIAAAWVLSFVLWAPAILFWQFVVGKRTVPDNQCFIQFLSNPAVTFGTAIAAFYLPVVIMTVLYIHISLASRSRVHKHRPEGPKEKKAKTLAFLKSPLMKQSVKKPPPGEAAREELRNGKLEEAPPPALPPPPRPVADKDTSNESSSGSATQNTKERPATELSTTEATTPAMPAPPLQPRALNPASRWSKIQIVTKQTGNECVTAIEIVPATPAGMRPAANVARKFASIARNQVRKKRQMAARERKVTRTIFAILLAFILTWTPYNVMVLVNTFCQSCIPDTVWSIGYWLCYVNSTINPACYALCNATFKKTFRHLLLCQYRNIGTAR
M4 antag = CHRM4 antagonism in calcium assay | P08173 | CHO-hM4 cells, ACh EC80, Fluo-8 calcium fluorescence | inhibition, % at 3 µM | actives 0.73% (n = 360,000) | AID 624125;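 active = inhibition above its plate's cutoff, the mean inhibition of sample wells plus 3 SD, cut at about 27% in these data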;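 also: 0% = acetylcholine EC80 with DMSO and 100% = DMSO without agonist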
M5 ag = agonists of human muscarinic M5 receptor (CHRM5) | activation, % at 3 µM | actives 0.19% (n = 360,000) | CHO-K1 hM5 cells, Fluo-8 calcium fluorescence; 0% DMSO wells, 100% maximal acetylcholine response | AID 624037 | P08912;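 active = activation above the run's mean over test compounds plus 3 SD, cut at about 23% in these data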;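 also: signal is peak over basal fluorescence ratio across the kinetic read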
M4 PAM = potentiates acetylcholine response at human M4 receptor; P08173; CHO-K1 hM4/Gqi5, Fluo-8 calcium fluorescence, ACh EC20; 0% = ACh EC20, 100% = maximal ACh; activation, % at 3 µM; actives 0.4% (n = 360,000);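 active = activation above its plate's cutoff, the mean activation of sample wells plus 3 SD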
M5 antag = CHRM5 antagonism in calcium assay; P08912; CHO-hM5 cells, Fluo-8 calcium fluorescence, ACh EC80; inhibition, % at 3 µM; actives 0.59% (n = 360,000);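 active = inhibition above a per-plate cutoff, the mean of that plate's test compounds plus 3 SD, cut at about 27% in these data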;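 also: 0% = acetylcholine EC80 with DMSO and 100% = DMSO without agonist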
M5 PAM = potentiates acetylcholine response at human M5 receptor; P08912; CHO-K1 hM5, Fluo-8 calcium, ACh EC20 PAM; 0% = ACh EC20, 100% = ACh EC100; actives 0.3% (n = 360,000); activation, % at 3 µM; AID 624038;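 active = activation above the run cutoff, the mean activation of all test compounds plus 3 SD, cut at about 18% in these data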
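Measured by: Fluo-8 calcium fluorescence; material: human M5 receptor in CHO-K1 cells; schedule: Post-acetylcholine fluorescence recording 140 s; benchmarks: low control EC20 acetylcholine (0%), high control EC100 acetylcholine (100%); read-out: Max/basal fluorescence ratio as % of EC20–EC100 ACh window; compound: single dose, 3 µM nominal final test concentration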
* = called active by the depositor; ! = not active in a repeat. A selection: hits, their analogues and other compounds. The true share with any hit is near 1.9%.

SMILES	CHRM4 agonist	M4 antag	M5 ag	M4 PAM	M5 antag	M5 PAM
CC1=C[C@@H]2c3cccc4[nH]cc(c34)C[C@H]2N(C)C1	2	57*	-7	-16	2	-14
Clc1ccc(C[n+]2c(-c3ccccc3)cc(-c3ccccc3)cc2-c2ccccc2)cc1	6	31*	-9	-10	23	-19
CC(Cc1ccccc1Sc1ccccc1)N(C)C (stereo unspecified)	3	92*	-7	-40	99*	-21
COc1ccccc1Sc1ccccc1CC(C)N (stereo unspecified)	10	8	-5	9	8	2
NC(Cc1ccc(O)cc1)C(=O)NN=Cc1ccc(N(CCCl)CCCl)cc1 (stereo unspecified)	2	-7	-2	3	1	4
O=C1NC(=O)N(c2ccccc2F)C(=O)/C1=C/c1ccc(Sc2nc3ccccc3[nH]2)o1	41*	21	16	-28	5	-9
CCN(CC)CCC(=O)O[C@H]1CC[C@]2(C)C3CC[C@@]4(C)C(CC[C@]4(C)O)C3CC[C@H]2C1 (stereo partly specified)	29	28*	1	-10	27	-37
O=C(NC(=S)N1C[C@H]2C[C@H](C1)c1cccc(=O)n1C2)c1ccc(Cl)cc1Cl	-1	-16	0	12	1	-7
CCc1cccc(CC)c1NC(=S)N1CC2CC(C1)c1cccc(=O)n1C2 (stereo unspecified)	0	1	1	3	-8	8
Cc1[nH]nc2ccc(-c3cncc(OC[C@@H](N)Cc4c[nH]c5ccccc45)c3)cc12	1	2	-1	3	9	2
CC1CC(OC(=O)c2ccccc2)CC(C)N1C (stereo unspecified)	0	30*	-7	-17	16	-17
CC(C)(C)c1nc(NCc2ccc3c(c2)OCO3)c2nnn(Cc3ccccc3Cl)c2n1	1	-3	-1	28*	1	-3
O=C(Nc1ccc(F)cc1)c1c(O)c2c(n(Cc3ccccc3)c1=O)CCCC2	2	14	-1	21*	-7	-3
c1ccc(C(OCCN2CCN(c3ncccn3)CC2)c2ccccc2)cc1	3	-4	-16	-6	23	-21
c1ccc(CNC2CN3CCC2CC3)cc1 (stereo unspecified)	1	9	-9	-8	16	-33
OC(CN1CCCCC1)c1c[nH]c2ccccc12 (stereo unspecified)	0	86*	-5	-18	25	-14
CN1CCN(Cc2ccccc2Sc2ccccc2)CC1	7	95*	-5	-38	99*	-20
COc1nc(C)nc(NC(=O)NS(=O)(=O)c2ccccc2Cl)n1	1	-10	0	-1	3	0
CC(=O)c1cn(CC(=O)NCCc2c[nH]c3ccccc23)c2ccccc12	17	12	6	-9	11	-18
COc1cc(/C=C/[N+](=O)[O-])ccc1O	2	16	10	3	-8	11
Cc1ccc(C(C)C)c(OCC#CCN2CCCC2)c1	0	32*	-15	-26	44*	-32
CC(C)NP(=O)(NC(C)C)OP(=O)(NC(C)C)NC(C)C	0	-9	0	2	1	-3
C#CCOC(=O)C1=CCCN(C)C1	70*	74*	97*	-19	97*	-16
CCC(=NCc1ccco1)c1c(O)n(-c2ccc(Cl)cc2)c(=O)[nH]c1=O	1	-11	11	3	8	26*
COc1ccc(C(=O)C2CCCN(CC3CCCCC3)C2)cc1OC (stereo unspecified)	1	34*	-3	-11	4	-7
CN1CSC(=S)N(C)C1	0	-3	1	11	4	0
CC(=O)Nc1cc([As](=O)(O)O)ccc1O	1	-5	27*	0	13	-13

Compound activity deposited in PubChem BioAssay by The Scripps Research Institute Molecular Screening Center.
